Test results reported in ChEMBL document CHEMBL4732105, “First orally bioavailable prodrug of proteolysis targeting chimera (PROTAC) degrades cyclin-dependent kinases 2/4/6 in vivo” (Eur J Med Chem, 2021).
Active and inactive are the calls of the source. No cut-off for these calls is given here.

Assays:
[1] = tested on: A-375; test: Induction of cell cycle arrest in human A-375 cells assessed as accumulation at G1 phase at 1000 uM incubated for 48 hrs by propidium iodide staining based flow cytometry (reference value: 58.26%); format: functional
How it was run: (§1)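 Tumor cells incubated 48 h in complete medium with compound or DMSO at various concentrations, stained with propidium iodide, and DNA content read by flow cytometry. G0/G1, S and G2/M fractions reported; mean ± SD, n = 3, Student's t-test.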

[2] = molecular target: T1, Protein cereblon/Cyclin-dependent kinase 4 (Mus musculus) (UniProt P30285+Q8C7D2); test: Protac activity at CRBN/CDK4 in mouse B16F10 cells assessed as induction of CDK4 protein degradation at 100 nM for 6 hrsin presence of Pomalidomide by Western blot analysis; format: cell-based; conditions: B16-F10, time 6.0 hrs
How it was run: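 B16F10 cells pre-treated 2 h with DMSO, pomalidomide (10 μM), MG132 (20 μM) or a parent CDK ligand, then exposed to 100 nM degrader for 6 h. CDK2/4/6 protein levels read by western blot.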

[3] = tested on: B16-F10; test: Induction of apoptosis in mouse B16F10 cells assessed as early apoptotic cells at 500 nM incubated for 48 hrs by Annexin V-FITC/PI staining based flow cytometry (reference value: 3.52%); format: functional
[4] = molecular target: Protein cereblon/Cyclin-dependent kinase 4 (Homo sapiens) (UniProt P11802+Q96SW2); test: Protac activity at CRBN/CDK4 in human A-375 cells assessed as induction of CDK4 protein degradation after 12 hrs by Western blot analysis; format: cell-based; conditions: dose 62.5-1000 nM
How it was run: (§2)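 B16F10 and A375 cells treated with DMSO or serial dilutions of compound for 12 h (concentration series), or for the indicated times (time course). CDK2, CDK4 and CDK6 protein levels determined by western blot.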

[5] = tested on: A-375; test: Induction of cell cycle arrest in human A-375 cells assessed as accumulation at G1 phase at 500 uM incubated for 48 hrs by propidium iodide staining based flow cytometry (reference value: 58.26%); format: functional; how it was run: as §1
[6] = tested on: A-375; test: Induction of apoptosis in human A-375 cells assessed as early apoptotic cells at 1000 nM incubated for 48 hrs by Annexin V-FITC/PI staining based flow cytometry (reference value: 2.82%); format: functional
[7] = tested on: A-375; test: Induction of apoptosis in human A-375 cells assessed as early apoptotic cells at 500 nM incubated for 48 hrs by Annexin V-FITC/PI staining based flow cytometry (reference value: 2.82%); format: functional
[8] = molecular target: T1, Protein cereblon/Cyclin-dependent kinase 4 (Mus musculus); test: Protac activity at CRBN/CDK4 in mouse B16F10 cells assessed as induction of CDK4 protein degradation at 500 nM by Western blot analysis; format: cell-based; conditions: B16-F10, time hrs <=12, TDE = time-dependent effect; how it was run: as §2
[9] = Tmax in Sprague-Dawley rat at 10 mg/kg, iv; format: ADME, organism-based; conditions: in vivo
How it was run: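 SD rats, n = 3, single dose of prodrug: IV by tail vein at 10 mg/Kg, or PO at 200 mg/Kg. Plasma levels of prodrug and released active degrader followed over 0–12 h. Parameters derived by a non-compartmental model.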

[10] = tested on: B16-F10; test: Induction of apoptosis in mouse B16F10 cells assessed as necrotic cells at 250 nM incubated for 48 hrs by Annexin V-FITC/PI staining based flow cytometry (reference value: 0.21%); format: functional
[11] = tested on: A-375; test: Induction of cell cycle arrest in human A-375 cells assessed as accumulation at G2 phase at 500 uM incubated for 48 hrs by propidium iodide staining based flow cytometry (reference value: 12.42%); format: functional; how it was run: as §1
[12] = molecular target: Protein cereblon/Cyclin-dependent kinase 2 (Homo sapiens) (UniProt P24941+Q96SW2); test: Protac activity at CRBN/CDK2 in human A-375 cells assessed as induction of CDK2 protein degradation at 1000 nM by Western blot analysis; format: cell-based; conditions: time hrs <=12, TDE = time-dependent effect; how it was run: as §2
[13] = molecular target: T2, Protein cereblon/Cyclin-dependent kinase 6 (Mus musculus) (UniProt Q8C7D2+Q64261); test: Protac activity at CRBN/CDK6 in mouse B16F10 cells assessed as induction of CDK6 protein degradation at 100 nM for 6 hrsin presence of Ribociclib by Western blot analysis; format: cell-based; conditions: B16-F10, time 6.0 hrs
[14] = tested on: B16-F10; test: Induction of apoptosis in mouse B16F10 cells assessed as increase in bax level upto 1000 nM incubated for 48 hrs by Western blot analysis; format: functional, cell-based; conditions: dose nM <=1000, time 48.0 hrs
How it was run: (§3)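 A375 and B16F10 cells incubated with compound for 48 h. Cleaved caspase-3, cleaved PARP, total P53, Bcl-2 and Bax measured by western blot.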

[15] = tested on: B16-F10; test: Induction of cell cycle arrest in mouse B16-F10 cells assessed as accumulation at G2 phase at 100 uM incubated for 48 hrs by propidium iodide staining based flow cytometry (reference value: 18.22%); format: functional
[16] = tested on: B16-F10; test: Induction of apoptosis in mouse B16F10 cells incubated for 48 hrs by Annexin V-FITC/PI staining based flow cytometry; format: functional, cell-based; conditions: dose nM <=1000, time 48.0 hrs
[17] = tested on: B16-F10; test: Induction of apoptosis in mouse B16F10 cells assessed as early apoptotic cells at 250 nM incubated for 48 hrs by Annexin V-FITC/PI staining based flow cytometry (reference value: 3.52%); format: functional
[18] = tested on: B16-F10; test: Induction of cell cycle arrest in mouse B16-F10 cells assessed as accumulation at G2 phase at 50 uM incubated for 48 hrs by propidium iodide staining based flow cytometry (reference value: 18.22%); format: functional
[19] = tested on: A-375; test: Induction of apoptosis in human A-375 cells assessed as increase in P-53 level upto 2000 nM incubated for 48 hrs by Western blot analysis; format: functional, cell-based; conditions: dose nM <=2000, time 48.0 hrs; how it was run: as §3
[20] = molecular target: T2, Protein cereblon/Cyclin-dependent kinase 6 (Mus musculus); test: Protac activity at CRBN/CDK6 in mouse B16F10 cells assessed as induction of CDK6 protein degradation at 500 nM by Western blot analysis; format: cell-based; conditions: B16-F10, time hrs <=12, TDE = time-dependent effect; how it was run: as §2
[21] = tested on: A-375; test: Induction of apoptosis in human A-375 cells assessed as late apoptotic cells at 250 nM incubated for 48 hrs by Annexin V-FITC/PI staining based flow cytometry (reference value: 3.28%); format: functional
[22] = tested on: A-375; test: Induction of apoptosis in human A-375 cells incubated for 48 hrs by Annexin V-FITC/PI staining based flow cytometry; format: functional, cell-based; conditions: dose nM <=1000, time 48.0 hrs
[23] = tested on: B16-F10; test: Induction of cell cycle arrest in mouse B16-F10 cells assessed as accumulation at G1 phase at 50 uM incubated for 48 hrs by propidium iodide staining based flow cytometry (reference value: 52.59%); format: functional
[24] = molecular target: Protein cereblon/Cyclin-dependent kinase 6 (Homo sapiens) (UniProt Q00534+Q96SW2); test: Protac activity at CRBN/CDK6 in human A-375 cells assessed as induction of CDK6 protein degradation at 1000 nM by Western blot analysis; format: cell-based; conditions: time hrs <=12, TDE = time-dependent effect; how it was run: as §2
[25] = tested on: A-375; test: Induction of apoptosis in human A-375 cells assessed as decrease in Bcl-2 level upto 2000 nM incubated for 48 hrs by Western blot analysis; format: functional, cell-based; conditions: dose nM <=2000, time 48.0 hrs; how it was run: as §3
[26] = tested on: B16-F10; test: Inhibition of colony formation in mouse B16F10 cells at 50 to 100 nM measured after 7 days by crystal violet staining based colony formation assay; format: functional, cell-based; conditions: dose 50-100 nM, time 7.0 day
How it was run: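 Colony formation (long-term growth) assay in A375 and B16F10 cells under continuous compound exposure for 7 days, then clonogenic growth quantified. Mean ± SD, n = 3; Student's t-test.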

[27] = tested on: B16-F10; test: Induction of apoptosis in mouse B16F10 cells assessed as viable cells at 125 nM incubated for 48 hrs by Annexin V-FITC/PI staining based flow cytometry (reference value: 95.9%); format: functional; conditions: read-out: Activity

T2 sequence (Q64261 whole entry, looked up): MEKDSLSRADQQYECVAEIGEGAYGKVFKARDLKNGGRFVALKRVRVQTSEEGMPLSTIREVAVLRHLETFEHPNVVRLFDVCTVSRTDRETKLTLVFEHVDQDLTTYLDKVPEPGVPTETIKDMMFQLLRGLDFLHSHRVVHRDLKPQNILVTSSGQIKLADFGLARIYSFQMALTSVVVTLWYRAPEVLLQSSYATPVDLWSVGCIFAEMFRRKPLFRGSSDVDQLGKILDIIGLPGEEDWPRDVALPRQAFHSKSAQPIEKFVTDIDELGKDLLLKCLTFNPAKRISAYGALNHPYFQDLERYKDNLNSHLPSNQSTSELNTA
T2 sequence (Q8C7D2 whole entry, looked up): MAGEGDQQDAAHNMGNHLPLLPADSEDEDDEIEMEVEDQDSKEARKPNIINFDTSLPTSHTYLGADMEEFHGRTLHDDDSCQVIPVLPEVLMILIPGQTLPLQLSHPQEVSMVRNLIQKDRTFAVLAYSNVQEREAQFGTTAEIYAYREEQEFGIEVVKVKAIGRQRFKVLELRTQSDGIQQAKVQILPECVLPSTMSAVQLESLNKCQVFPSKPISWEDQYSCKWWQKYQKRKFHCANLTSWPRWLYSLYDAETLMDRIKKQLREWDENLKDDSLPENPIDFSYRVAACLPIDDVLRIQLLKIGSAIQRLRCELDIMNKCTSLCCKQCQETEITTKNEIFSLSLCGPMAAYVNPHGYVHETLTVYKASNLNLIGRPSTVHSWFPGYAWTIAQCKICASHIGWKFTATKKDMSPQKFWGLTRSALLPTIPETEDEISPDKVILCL
T1 sequence (P30285 whole entry, looked up): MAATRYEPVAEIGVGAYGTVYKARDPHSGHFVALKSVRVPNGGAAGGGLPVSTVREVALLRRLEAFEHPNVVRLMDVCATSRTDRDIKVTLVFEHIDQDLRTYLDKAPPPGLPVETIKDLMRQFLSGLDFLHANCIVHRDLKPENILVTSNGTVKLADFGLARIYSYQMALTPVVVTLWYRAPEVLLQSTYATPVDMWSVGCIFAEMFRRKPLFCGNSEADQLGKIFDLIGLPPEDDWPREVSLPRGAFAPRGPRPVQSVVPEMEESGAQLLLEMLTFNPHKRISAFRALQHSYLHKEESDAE
T1 sequence (Q8C7D2 whole entry, looked up): as the sequence (Q8C7D2 whole entry, looked up) above
Chain of Protein cereblon/Cyclin-dependent kinase 4 (Homo sapiens) (P11802 2-303 limits assumed): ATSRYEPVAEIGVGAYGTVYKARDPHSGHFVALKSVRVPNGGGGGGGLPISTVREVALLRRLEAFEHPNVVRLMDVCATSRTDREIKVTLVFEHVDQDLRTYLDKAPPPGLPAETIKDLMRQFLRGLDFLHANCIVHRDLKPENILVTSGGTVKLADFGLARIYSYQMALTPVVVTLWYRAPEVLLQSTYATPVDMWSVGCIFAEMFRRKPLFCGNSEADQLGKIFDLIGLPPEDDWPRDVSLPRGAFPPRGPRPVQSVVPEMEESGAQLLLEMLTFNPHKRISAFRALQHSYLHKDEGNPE
Chain of Protein cereblon/Cyclin-dependent kinase 4 (Homo sapiens) (Q96SW2 whole entry partner): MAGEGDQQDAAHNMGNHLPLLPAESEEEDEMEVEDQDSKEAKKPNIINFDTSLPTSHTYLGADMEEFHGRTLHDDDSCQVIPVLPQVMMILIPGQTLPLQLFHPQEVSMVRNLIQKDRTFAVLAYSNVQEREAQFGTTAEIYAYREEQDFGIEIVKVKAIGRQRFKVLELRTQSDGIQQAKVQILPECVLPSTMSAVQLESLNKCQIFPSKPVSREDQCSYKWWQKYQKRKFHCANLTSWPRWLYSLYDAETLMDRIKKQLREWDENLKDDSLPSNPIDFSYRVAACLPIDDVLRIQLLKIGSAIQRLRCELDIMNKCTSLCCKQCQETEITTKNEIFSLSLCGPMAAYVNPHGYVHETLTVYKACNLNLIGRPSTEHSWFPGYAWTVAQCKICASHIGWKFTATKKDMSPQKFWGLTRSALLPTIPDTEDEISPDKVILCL
Chain of Protein cereblon/Cyclin-dependent kinase 6 (Homo sapiens) (Q00534 whole entry, looked up): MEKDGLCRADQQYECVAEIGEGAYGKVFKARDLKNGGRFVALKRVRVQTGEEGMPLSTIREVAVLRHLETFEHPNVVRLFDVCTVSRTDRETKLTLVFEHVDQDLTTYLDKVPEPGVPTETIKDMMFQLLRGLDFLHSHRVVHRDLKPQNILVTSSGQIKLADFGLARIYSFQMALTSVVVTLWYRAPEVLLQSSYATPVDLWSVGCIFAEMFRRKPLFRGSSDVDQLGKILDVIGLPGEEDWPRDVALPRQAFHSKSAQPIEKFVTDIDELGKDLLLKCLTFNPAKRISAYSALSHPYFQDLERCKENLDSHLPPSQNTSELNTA
Chain of Protein cereblon/Cyclin-dependent kinase 6 (Homo sapiens) (Q96SW2 whole entry, looked up): as the sequence (Q96SW2 whole entry partner) above

## CN(C)C(=O)c1cc2cnc(Nc3ccc(C(=O)NCCCCCCNc4cccc5c4C(=O)N(C4CCC(=O)NC4=O)C5=O)cc3)nc2n1C1CCCC1 (configuration not stated)
[1]
  Activity: 74.09%
[2]
  Activity: inactive
[3]
  Activity: 93.6%
[4]
  Activity: Dose-dependent effect
[5]
  Activity: 73.45%
[6]
  Activity: 29.3%
[7]
  Activity: 9.59%
[8]
  Activity: Tde
[9]
  Tmax: 45 min
[10]
  Activity: 0.14%
[11]
  Activity: 13.67%
[12]
  Activity: Tde
[13]
  Activity: inactive
[14]
  Activity: Active
[15]
  Activity: 30.56%
[16]
  Activity: Dose-dependent effect
[17]
  Activity: 70.3%
[18]
  Activity: 22.66%
[19]
  Activity: Active
[20]
  Activity: Tde
[21]
  Activity: 3.78%
[22]
  Activity: Dose-dependent effect
[23]
  Activity: 49.54%
[24]
  Activity: Tde
[25]
  Activity: Active
[26]
  inhibition: Active
[27]
  viability at 0.125 µM: 86.1%
